# TNAP act DEA: human TNAP activation, intermediate phosphate acceptor. AID 813. activation factor at 20 µM. purified TNAP, CDP-star luminescence, 100 mM DEA, 30 min; stronger effect = higher value; scale: 0 levamisole-inhibited, 1 vehicle-only enzyme. 64,000 tested, under 10 active;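 active = activation factor of at least 2 at 20 µM, relative to controls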
# S1P3 ag: activates the human S1P3 receptor | hit rate 0.1% among 60,000 | Q99500 | activation, % at 4.5 µM | S1P3 NFAT-BLA reporter cells, agonism, FRET ratio; relative to 1 µM S1P, basal subtracted;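 active = activation above the screen-wide mean plus 3 SD, cut at about 4.5% in these data, passing the limit was not always enough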
#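 material = human S1P3 NFAT-BLA reporter CHO cells | schedule = 4 h compound at 37 °C, 2 h substrate at RT | measured by = fluorescent BLA substrate, ex 405 nm, em 460/535 nm ratio | controls = 1 µM S1P reference | replication = primary once, confirmation triplicate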
# M1 agonist: agonists of M1 muscarinic receptor; CHO-M1 cells, Fluo-4 calcium fluorescence, agonist mode; stronger effect = higher value; B-score at 10 µM; hit rate 3% among 64,000; AID 626;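 active = fluorescence rise, raw or as B-score row- and column-corrected plate score, outside the 99.7% band of its plate's samples, either direction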
# S1P1 ag pot: S1P1 (human) agonism or agonism potentiation | P21453 | S1P1 CRE-bla cells, forskolin, beta-lactamase FRET, potentiator mode; S1P1 agonist co-added at EC20, 2 nM; 100% = saturating reference agonist, 0% = basal | activation, % at 9.5 µM | hit rate 0.57% among 56,000;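 active = activation above a cutoff set at the mean activation of all tested compounds plus 3 SD, cut at about 54% in these data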;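 also: forskolin at 4 µM as EC80 and the EC20 agonist is SEW2871; 100% = SEW2871 at its EC100 plus forskolin at EC80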
# M1 antag: blocks the rat M1 muscarinic receptor response to acetylcholine; CHO-M1 cells, Fluo-4 calcium, ACh EC80 antagonist mode; stronger effect = lower value; hit rate 3.4% among 64,000; B-score at 10 µM;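 active = calcium fluorescence response, raw or row-and-column corrected B-score, differing from the plate sample mean either way at a set confidence level, mostly lower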
# D1 allo mod: allosteric modulators of human D1 dopamine receptor | HEK293 D1, CRE-luciferase, dopamine EC30 potentiation; actives deviate in either direction | B-score at 10 µM | hit rate 5.9% among 58,000;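 active = luminescence count or its row- and column-corrected plate score outside the 99.7% band of the plate's sample wells, on either side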
# Target sequence (P21728 whole entry, looked up): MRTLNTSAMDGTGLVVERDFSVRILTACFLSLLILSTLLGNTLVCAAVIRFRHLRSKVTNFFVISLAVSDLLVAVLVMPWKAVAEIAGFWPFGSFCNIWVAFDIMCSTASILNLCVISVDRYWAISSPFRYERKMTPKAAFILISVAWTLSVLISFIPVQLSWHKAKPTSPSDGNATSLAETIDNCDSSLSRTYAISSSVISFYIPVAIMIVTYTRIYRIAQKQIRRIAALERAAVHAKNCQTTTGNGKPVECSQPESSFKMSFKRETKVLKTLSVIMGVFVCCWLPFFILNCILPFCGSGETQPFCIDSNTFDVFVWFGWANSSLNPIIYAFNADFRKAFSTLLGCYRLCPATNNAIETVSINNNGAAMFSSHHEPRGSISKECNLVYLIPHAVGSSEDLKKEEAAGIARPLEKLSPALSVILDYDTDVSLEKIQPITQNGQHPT
# D1 PAM confirm: confirmation of human D1 dopamine receptor allosteric modulators; shares compounds with D1 allo mod; AID 642; hit rate 88% among 2,200; HEK293 D1 CRE-luciferase, dopamine EC30 potentiation; stronger effect = higher value; luminescence at 10 µM;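 active = luminescence in either of two replicates above the same-plate mean plus 3 SD of the low-dose dopamine control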
# D1 ag no DA: D1 (human) signaling in absence of dopamine; shares compounds with D1 allo mod; HEK293 D1 CRE-luciferase, luminescence, no dopamine; stronger effect = higher value; luminescence at 10 µM; hit rate 0.8% among 1,900; in the data active = luminescence above about 3900
# Isoprot counter: counter-screen for D1 modulators: isoproterenol response in HEK293 cells; shares compounds with D1 allo mod; hit rate 63% among 2,200; HEK293 D1 CRE-luciferase, isoproterenol EC30 counter-screen; stronger effect = higher value; luminescence at 10 µM;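 active = luminescence in either replicate above plate mean of wells with a partly effective reference agonist dose plus 3 SD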;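 also: isoproterenol raises cAMP through native beta-adrenoceptor Gs so signal bypasses D1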
# * marks the source's active call; other numbers are inactive results; nt = not tested or not shown. Compounds with a hit are over-represented: about 11% of the library has one in this group of screens.
SMILES,TNAP act DEA,S1P3 ag,M1 agonist,S1P1 ag pot,M1 antag,D1 allo mod,D1 PAM confirm,D1 ag no DA,Isoprot counter
N#Cc1ccc(CSc2nnc(-c3cccs3)n2-c2ccccc2)cc1,0.9,-0.5,0.092,30.6,-0.717,1.07,nt,nt,nt
C/C(Cl)=C/Cn1c(N2CCCC2)nc2c1c(=O)n(C)c(=O)n2C,0.9,8.7*,-0.313,-12.4,-0.0175,8.45*,7912*,nt,2640
COc1ccc(CCNC(=O)c2cccnc2)cc1OC,0.9,-1.2,nt,-0.8,nt,3.42*,6704,1660,2624
CCC(C)n1c(-c2cccs2)nc2nc3ccccc3nc21 (stereo not given),0.9,-0.2,0.0389,-31.6,0.00117,9.98*,15740*,1736,3648*
O=C(C1Cc2ccccc2CN1S(=O)(=O)c1cccs1)N1CCCCCC1 (stereo not given),0.9,0.0,nt,2.1,nt,nt,nt,nt,nt
CC(C)(C)n1nnnc1CN1C2CCC1CC(NC(=O)Nc1ccccc1)C2 (stereo not given),1,-0.2,0.0186,5.4,1.38,4.77*,5228,nt,2460
CCC(C)(C)n1c(=O)[nH]c2c(c1=O)CCC2,0.9,0.3,-0.331,-29.5,0.33,4.31*,6624,1544,2776
Cc1ccc(N2C(=O)[C@@H]3Cc4ccccc4CN3C2=O)cc1,1,-0.6,-0.685,-0.9,0.0314,0.561,nt,nt,nt
Cn1c(=O)c2c(-c3ccccc3)n(-c3ccccc3O)cc2n(C)c1=O,0.9,0.5,-1.28,-7.0,0.183,2.37,nt,nt,nt
N#CC1(c2ccccc2)CCCN1C(=O)c1ccc(Br)o1 (stereo not given),1.1,-0.9,0.201,11.9,0.74,0.068,nt,nt,nt
CCc1ccc(-c2nc(CN3CCC(C(=O)NCCN(CC)c4ccccc4)CC3)c(C)o2)cc1,1.6,-0.2,1.07,10.8,0.463,-1.38,nt,nt,nt
c1ccc(CSc2nnc(-c3ccncc3)o2)cc1,0.9,2.8,nt,45.0,nt,nt,nt,nt,nt
CCOC(=O)N1CCC2(CC1)C(C#N)=C(N)Oc1c2c(C)nn1-c1cccc(Cl)c1,0.9,-0.3,-1.49,20.0,-1.02,0.968,nt,nt,nt
COc1ccc(C2(C(=O)NCCCN3CCOCC3)CCOCC2)cc1,0.9,0.0,-0.29,-2.0,-1.62,0.935,nt,nt,nt
Cc1ccc(Nc2nc(N)nc(CC#N)n2)cc1,1,-0.7,-0.153,-23.8,-1.99,6.62*,14616*,nt,3112*
CC(C#N)On1c(SC(C)C#N)nc2ccccc2c1=O (stereo not given),0.9,-0.7,0.3,-5.6,0.366,4.18*,11488*,nt,2448
COc1ccc(CNc2oc(-c3ccccc3)nc2C#N)cc1,0.8,0.4,-1.69,-4.5,0.835,10.4*,18596*,1724,5400*
O=C(Nc1ccccc1C(F)(F)F)c1cc(S(=O)(=O)N2CCOCC2)ccc1F,0.9,nt,-0.369,nt,-0.014,-0.334,nt,nt,nt
CNC(=O)N(C1=NCC(C)S1)c1ccc(F)cc1F (stereo not given),0.9,-0.6,0.576,nt,0.0905,5.25*,16972*,1640,3116*
COC(=O)C(C)Sc1nnc2n(-c3cccc(C)c3)c(=O)c3c4c(sc3n12)CCCC4 (stereo not given),0.8,-0.6,-1.15,-1.7,-0.34,9.25*,16844*,1688,5352*
O=C(Cc1ccc(S(=O)(=O)N2CCOCC2)s1)Nc1ccc2c(c1)CCC2,0.9,-0.6,-0.953,-0.9,-0.771,0.0978,nt,nt,nt
CCN(CCNC(=O)CC1Oc2ccccc2NC1=O)c1ccccc1 (stereo not given),1,-0.4,0.676,-1.6,-1.38,3*,4876,1496,2292
CCC(CC)C(=O)Nc1ccccc1NC(C)=O,0.9,-0.3,0.087,-16.9,-0.231,0.434,nt,nt,nt
Cc1ccc(-n2cnnn2)c2cccnc12,0.8,-0.2,-0.54,6.1,0.00872,2.56*,8320*,1580,3228
COc1ccc(NC(=O)C2CCCN2S(=O)(=O)c2ccc3c(c2)CCC(=O)N3)cc1Cl (stereo not given),0.9,-0.2,-0.153,-0.1,-2.1,0.368,nt,nt,nt

# High-throughput results deposited in PubChem BioAssay by several laboratories.
